Test [1] concerns Dopamine D2 receptor (Mus musculus). In words: post-synaptic dopamine […] antagonist activity evaluated by inhibition of the apomorphine-induced stereotyped behavior in mice.
Test [2] is filed under the species Mus musculus. In words: Induction of catalepsy in mice. It is filed as functional.
For test [3], the species on record is Mus musculus. In words: Inhibition of the GBL-induced increase in DOPA accumulation in mice(DA auto receptor agonist activity). It is filed as functional.
The target of test [4] is T1, Alpha-1 adrenergic receptor (Mus musculus) (UniProt P97714+P97717+P97718). The test is described as follows: Inhibition of the lethal effects of noradrenaline in mice (alpha-1 induced adrenoceptor antagonist activity). It is filed as functional.
The species named for test [5] is Mus musculus. In words: Induction of catalepsy in mice. It is filed as functional.
Test [6] can be described thus: ratio between ED50 values of DA receptor antagonist activity and catalepsy. It is filed as functional.
The species entered for test [7] is Mus musculus. In words: post-synaptic DA receptor antagonist activity was evaluated by inhibition of the apomorphine-induced stereotyped behavior in mice. inactive at single given dose. It is filed as functional. An outline of the steps:
(§1)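 Overnight-fasted mice (16-20 h), groups of 10, given compound orally 1 h before apomorphine 1.5 mg/kg sc in 0.9% saline. Stereotypy observed for 1 min every 10 min over 40 min, starting 20 min post-apomorphine, scored by a published scale. ED50 with 95% confidence limits by linear regression, µmol/kg po.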

For test [8], the species on record is Mus musculus. In words: post-synaptic DA receptor antagonist activity was evaluated by inhibition of the apomorphine-induced stereotyped behavior in mice. inactive at below given dose. It is filed as functional. An outline of the steps: as §1
Test [9] concerns the target T1, Alpha-1 adrenergic receptor (Mus musculus). The test is described as follows: Inhibition of noradrenaline lethal effects in mice as alpha-1 induced adrenoceptor antagonist activity. The format is functional.
The species named for test [10] is Mus musculus. The test is described as follows: post-synaptic DA receptor antagonist activity was evaluated by inhibition of the apomorphine-induced stereotyped behavior in mice. 51% inhibition at single given dose. It is filed as functional. An outline of the steps:
as §1

The species entered for test [11] is Mus musculus. In words: post-synaptic DA receptor antagonist activity was evaluated by inhibition of the apomorphine-induced stereotyped behavior in mice. 49% inhibition at single given dose. The format is functional. An outline of the steps:
as §1

The species entered for test [12] is Mus musculus. In words: Inhibition of the GBL-induced increase in DOPA accumulation in mice(DA auto receptor agonist activity); IA = inactive. The format is functional, organism-based.
Test [13] is filed under the species Mus musculus. The test is described as follows: Inhibition of the GBL-induced increase in DOPA synthesis in mice; IA = inactive. It is filed as functional, organism-based.
The species named for test [14] is Rattus norvegicus. In words: Inhibition of the APO-induced stereotyped behavior in rats.
For test [15], the species on record is Rattus norvegicus. The test is described as follows: Inhibition of the GBL-induced increase in DOPA synthesis in rats.
The species named for test [16] is Rattus norvegicus. The test is described as follows: Inhibition of the APO-induced stereotyped behavior in rats.

Each structure is given as a SMILES string. Activity calls are given as the source filed them. The calls are words filed in the database; no cut-off is given here.

The term ED50 denotes the dose that gives a 50% effect, or the effect in half of the subjects.

T1 sequence (P97714 whole entry, looked up): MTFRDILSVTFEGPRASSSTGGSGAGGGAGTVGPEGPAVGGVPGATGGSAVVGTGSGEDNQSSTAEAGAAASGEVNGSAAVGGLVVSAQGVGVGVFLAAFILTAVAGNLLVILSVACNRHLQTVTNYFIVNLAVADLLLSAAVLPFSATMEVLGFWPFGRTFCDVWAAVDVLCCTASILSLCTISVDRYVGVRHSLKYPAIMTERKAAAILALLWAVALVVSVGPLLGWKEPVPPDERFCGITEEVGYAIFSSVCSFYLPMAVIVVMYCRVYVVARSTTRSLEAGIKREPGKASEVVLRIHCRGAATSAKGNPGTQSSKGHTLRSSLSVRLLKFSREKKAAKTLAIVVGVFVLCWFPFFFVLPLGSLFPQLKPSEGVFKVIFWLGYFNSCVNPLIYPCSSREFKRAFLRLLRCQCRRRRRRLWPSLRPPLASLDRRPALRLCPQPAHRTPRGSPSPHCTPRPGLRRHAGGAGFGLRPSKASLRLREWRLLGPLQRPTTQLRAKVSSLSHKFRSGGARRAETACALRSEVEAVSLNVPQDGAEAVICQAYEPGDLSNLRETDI
T1 sequence (P97717 whole entry, looked up): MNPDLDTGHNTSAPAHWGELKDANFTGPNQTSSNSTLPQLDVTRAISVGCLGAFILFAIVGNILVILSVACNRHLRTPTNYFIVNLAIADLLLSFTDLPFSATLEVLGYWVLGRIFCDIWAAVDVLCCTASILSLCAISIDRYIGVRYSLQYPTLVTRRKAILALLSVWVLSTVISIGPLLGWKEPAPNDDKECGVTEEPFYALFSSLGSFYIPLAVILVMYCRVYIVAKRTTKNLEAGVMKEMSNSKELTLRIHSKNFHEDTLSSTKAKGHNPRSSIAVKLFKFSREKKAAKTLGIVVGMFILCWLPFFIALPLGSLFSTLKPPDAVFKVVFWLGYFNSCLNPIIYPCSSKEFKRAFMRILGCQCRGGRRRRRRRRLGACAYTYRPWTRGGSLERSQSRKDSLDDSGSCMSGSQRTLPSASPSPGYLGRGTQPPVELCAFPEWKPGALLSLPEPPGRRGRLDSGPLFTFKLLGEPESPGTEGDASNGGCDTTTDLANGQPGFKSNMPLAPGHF
T1 sequence (P97718 whole entry, looked up): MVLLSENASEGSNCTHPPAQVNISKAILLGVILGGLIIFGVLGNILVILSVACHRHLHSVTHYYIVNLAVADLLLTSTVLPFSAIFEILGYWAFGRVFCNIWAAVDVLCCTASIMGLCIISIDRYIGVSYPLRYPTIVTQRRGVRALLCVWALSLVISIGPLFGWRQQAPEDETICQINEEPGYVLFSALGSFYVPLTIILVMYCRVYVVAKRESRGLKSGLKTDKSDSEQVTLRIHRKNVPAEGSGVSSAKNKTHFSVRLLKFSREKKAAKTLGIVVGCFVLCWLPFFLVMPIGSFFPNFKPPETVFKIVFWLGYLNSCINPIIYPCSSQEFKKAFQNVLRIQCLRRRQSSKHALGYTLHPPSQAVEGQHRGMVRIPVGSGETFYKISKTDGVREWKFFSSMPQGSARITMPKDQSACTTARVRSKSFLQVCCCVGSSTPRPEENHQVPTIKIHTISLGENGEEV

In test [1], `Cc1c(C#N)cccc1N1CCN(CCCCOc2ccc3c(c2)NC(=O)CC3)CC1` showed an ED50 of 4.1 µmol/kg.

On to `Cc1cccc(N2CCN(CCCCOc3ccc4c(c3)NC(=O)CC4)CC2)c1Cl`, for which the ED50 in the test filed under Mus musculus [2] is 1.4 µmol/kg; in the test filed under Mus musculus [3], more than 23 µmol/kg; in test [4] it was more than 150 µmol/kg.

On to `Oc1ccc2ccc(OCCCCN3CCN(c4cccc(Cl)c4Cl)CC3)cc2n1`, for which the ED50 in the test filed under Mus musculus [3] is more than 22 µmol/kg; in test [4], more than 287 µmol/kg; in test [1], 0.9 µmol/kg.

With `Cc1c(Cl)cccc1N1CCN(CCCCOc2ccc3ccc(O)nc3c2)CC1`, the median effective dose (ED50) was 12.6 µmol/kg in the test filed under Mus musculus [5], 20.1 µmol/kg in the test filed under Mus musculus [3], more than 299 µmol/kg in test [4] and 2.8 µmol/kg in test [1]. Further, the Ratio in [6] was 4.5.

For `O=C1CCc2ccc(OCCCCN3CCN(c4c(Cl)cccc4Cl)CC3)cc2N1`, the ED50 in the test filed under Mus musculus [7] (read-out: ED50) is more than 7 µmol/kg.

In the test filed under Mus musculus [8], `Cc1c(N)cccc1N1CCN(CCCCOc2ccc3c(c2)NC(=O)CC3)CC1` registered an ED50 of more than 25 µmol/kg.

For the compound `Cc1c(Cl)cccc1N1CCN(CCCCCOc2ccc3c(c2)NC(=O)CC3)CC1`, the ED50 in the test filed under Mus musculus [8] was more than 23 µmol/kg.

With `O=C1CCc2ccc(OCCCCN3CCN(c4ccc(Cl)c(Cl)c4)CC3)cc2N1`, in the test filed under Mus musculus [7] (read-out: ED50), the ED50 is more than 7 µmol/kg.

As for `N#Cc1ccccc1N1CCN(CCCCOc2ccc3c(c2)NC(=O)CC3)CC1`, in the test filed under Mus musculus [7] (read-out: ED50), the 50% effective dose (ED50) is more than 23 µmol/kg.

Take `CCOc1ccccc1N1CCN(CCCCOc2ccc3c(c2)NC(=O)CC3)CC1`: the ED50 in the test listed under Mus musculus [5] stood at 4.4 µmol/kg; in the test listed under Mus musculus [3] it was 0.65 µmol/kg; in test [9], 7 µmol/kg.

In the case of `Nc1ccccc1N1CCN(CCCCOc2ccc3c(c2)NC(=O)CC3)CC1`, in the test filed under Mus musculus [7] (read-out: ED50), the 50% effective dose (ED50) was more than 25 µmol/kg.

For the compound `O=C1CCc2ccc(OCCCCN3CCN(c4ccccc4)CC3)cc2N1`, the 50% effective dose (ED50) in the test listed under Mus musculus [8] is more than 28 µmol/kg.

Take `Cc1cccc(N2CCN(CCCCOc3ccc4ccc(O)nc4c3)CC2)c1C`: the ED50 in the test listed under Mus musculus [5] is 10.5 µmol/kg; in the test listed under Mus musculus [3] it was 3.9 µmol/kg; in test [4], more than 156 µmol/kg; in [1], 3.4 µmol/kg. The Ratio in test [6] was found to be 3.1.

`O=C1CCc2ccc(OCCCCN3CCN(c4ccccc4[N+](=O)[O-])CC3)cc2N1` yielded an ED50 in the test listed under Mus musculus [8] of more than 7 µmol/kg.

In the test listed under Mus musculus [3], `Cc1cccc(N2CCN(CCCCOc3ccc4c(c3)NC(=O)CC4)CC2)c1Br` had an ED50 of more than 21 µmol/kg.

For the compound `Cc1c(Br)cccc1N1CCN(CCCCOc2ccc3ccc(O)nc3c2)CC1`, in test [1], the 50% effect level (ED50) was put at a dose of 2.1 µmol/kg.

In the case of `Cc1cc(Br)ccc1N1CCN(CCCCOc2ccc3c(c2)NC(=O)CC3)CC1`, the ED50 in the test listed under Mus musculus [10] stood at 21 µmol/kg.

`Cc1c(F)cccc1N1CCN(CCCCOc2ccc3c(c2)NC(=O)CC3)CC1` registered an ED50 in the test filed under Mus musculus [11] of 7.2 µmol/kg.

For the compound `CCOc1ccccc1N1CCN(CCCCOc2ccc3ccc(O)nc3c2)CC1`, the ED50 in the test listed under Mus musculus [3] was more than 20 µmol/kg; in [4], more than 127 µmol/kg; in test [1], 0.24 µmol/kg.

Consider `O=C1CCc2ccc(OCCCCN3CCN(c4ccc(Cl)cc4)CC3)cc2N1`, for which the median effective dose (ED50) in the test listed under Mus musculus [8] was more than 8 µmol/kg.

Turning to `Cc1c(Cl)cccc1N1CCN(CCCCOc2ccc3c(c2)NC(=O)CC3)CC1`, the ED50 is 5.6 µmol/kg in the test listed under Mus musculus [5], 3.5 µmol/kg in the test filed under Mus musculus [3] and more than 299 µmol/kg in [9].

As for `CN(C)CCCN1c2ccccc2Sc2ccc(Cl)cc21` [CHLORPROMAZINE], the ED50 entry in the test filed under Mus musculus [12] and in the test filed under Mus musculus [13] was “inactive” in each case. Further, the results for the 50% effective dose (ED50) (in test [9]; in the test listed under Rattus norvegicus [14]) were 19.7 µmol/kg and 28.4 µmol/kg, respectively.

For the compound `CC(=O)Nc1cccc(N2CCN(CCCCOc3ccc4c(c3)NC(=O)CC4)CC2)c1C`, in the test filed under Mus musculus [8], the ED50 was more than 25 µmol/kg.

Regarding `O=C1CCc2ccc(OCCCCN3CCN(c4cc(Cl)cc(Cl)c4Cl)CC3)cc2N1`, the ED50 was more than 21 µmol/kg in the test listed under Mus musculus [3] and more than 265 µmol/kg in [9].

`O=C1CCc2cc(OCCCCN3CCN(c4cccc(Cl)c4Cl)CC3)ccc2N1`: in the test listed under Mus musculus [8], the ED50 was more than 22 µmol/kg.

In the case of `Cc1ccc(N2CCN(CCCCOc3ccc4c(c3)NC(=O)CC4)CC2)cc1Cl`, the 50% effective dose (ED50) in the test filed under Mus musculus [8] is more than 7 µmol/kg.

In the test listed under Mus musculus [8], `O=C1CCc2ccc(OCCCCN3CCN(c4ccc(Cl)cc4Cl)CC3)cc2N1` returned an ED50 of more than 7 µmol/kg.

For `Cc1c(Br)cccc1N1CCN(CCCCOc2ccc3c(c2)NC(=O)CC3)CC1`, it took a dose of 1.3 µmol/kg to reach the 50% effect level in the test listed under Mus musculus [3] (ED50).

In the case of `O=C(CCCN1CCC(O)(c2ccc(Cl)cc2)CC1)c1ccc(F)cc1` [HALOPERIDOL], the ED50 in the test listed under Mus musculus [5] was 0.9 µmol/kg; in test [9] it was more than 341 µmol/kg; in the test listed under Rattus norvegicus [14], 1.1 µmol/kg. Besides, the ED50 entry in the test listed under Mus musculus [12] and in the test listed under Mus musculus [13] was “inactive” throughout.

Turning to `O=C1CCc2ccc(OCCCCN3CCN(c4cccc(Cl)c4Cl)CC3)cc2N1` [ARIPIPRAZOLE], the ED50 was 5.1 µmol/kg in the test listed under Mus musculus [3]; more than 286 µmol/kg in [4]; more than 22 µmol/kg in the test filed under Mus musculus [7]; 11.8 µmol/kg in the test listed under Rattus norvegicus [14]; 6.9 µmol/kg in the test filed under Rattus norvegicus [15].

With `Cc1ccc(Cl)cc1N1CCN(CCCCOc2ccc3c(c2)NC(=O)CC3)CC1`, the ED50 in the test filed under Mus musculus [8] is more than 23 µmol/kg.

On to `Cc1c(N2CCN(CCCCOc3ccc4c(c3)NC(=O)CC4)CC2)cccc1[N+](=O)[O-]`, for which the ED50 in the test filed under Mus musculus [5] is 5.9 µmol/kg; in the test filed under Mus musculus [3], more than 23 µmol/kg; in [9] it was more than 146 µmol/kg; in test [1], 0.7 µmol/kg. Further, the Ratio in [6] was determined as 8.7.

As to `Cc1cccc(N2CCN(CCCOc3ccc4ccc(O)nc4c3)CC2)c1C`, the ED50 worked out at 3.5 µmol/kg in the test listed under Mus musculus [3]; 151 µmol/kg in test [9]; 1860 µmol/kg in the test listed under Rattus norvegicus [16]; 15.1 µmol/kg in the test filed under Rattus norvegicus [15]; 41.3 µmol/kg in test [1]. Further, the Ratio in test [6] is more than 1.4.

As for `O=C1CCc2ccc(OCCCCN3CCN(c4cc(Cl)cc(Cl)c4)CC3)cc2N1`, the ED50 was more than 22 µmol/kg in the test listed under Mus musculus [3] and more than 256 µmol/kg in test [4].

For `Cc1cccc(N2CCN(CCCOc3ccc4c(c3)NC(=O)CC4)CC2)c1C`, the median effective dose (ED50) in [1] worked out at 26 µmol/kg.

For the compound `Cc1c(O)cccc1N1CCN(CCCCOc2ccc3c(c2)NC(=O)CC3)CC1`, the ED50 in the test listed under Mus musculus [7] (read-out: ED50) was more than 8 µmol/kg.

Consider `O=C1CCc2c(cccc2OCCCCN2CCN(c3cccc(Cl)c3Cl)CC2)N1`, for which the 50% effective dose (ED50) in the test filed under Mus musculus [7] (read-out: ED50) is more than 22 µmol/kg.

As for `Cc1cccc(N2CCN(CCCCOc3ccc4c(c3)NC(=O)CC4)CC2)c1C`, the results for the 50% effective dose (ED50) (in the test filed under Mus musculus [5]; in the test filed under Mus musculus [3]; in [4]) were 13.5 µmol/kg, 9.1 µmol/kg and more than 314 µmol/kg, respectively.

The values above are taken from ChEMBL document CHEMBL1131480, “Novel antipsychotic agents with dopamine autoreceptor agonist properties: synthesis and pharmacology of 7-[4-(4-phenyl-1-piperazinyl)butoxy]-3,4-dihydro-2(1H)-quinolinone derivatives” (1998).
